# Granule exo inh: blocks lytic granule exocytosis | TALL-104 LAMP-1 surface exposure, flow cytometry; cells stimulated with thapsigargin and PMA | inhibition, % at 10 µM | 360,000 compounds, 0.66% hits;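 active = inhibition above about 55%, limit read from the data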
# ABHD5-PLIN5 inh: ABHD5-PLIN5 protein interaction inhibition. AID 602281. Split G. princeps luciferase complementation, luminescence, 4 h. 360,000 compounds, 0.78% hits. Q00G26+Q8WTS1. inhibition, % at 4 µM;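 active = inhibition above the mean inhibition across every tested compound plus 3 SD, cut at about 22% in these data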;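 note: 0% = DMSO only wells and the 100% control is not disclosed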
# Target sequence (Q00G26 whole entry, looked up): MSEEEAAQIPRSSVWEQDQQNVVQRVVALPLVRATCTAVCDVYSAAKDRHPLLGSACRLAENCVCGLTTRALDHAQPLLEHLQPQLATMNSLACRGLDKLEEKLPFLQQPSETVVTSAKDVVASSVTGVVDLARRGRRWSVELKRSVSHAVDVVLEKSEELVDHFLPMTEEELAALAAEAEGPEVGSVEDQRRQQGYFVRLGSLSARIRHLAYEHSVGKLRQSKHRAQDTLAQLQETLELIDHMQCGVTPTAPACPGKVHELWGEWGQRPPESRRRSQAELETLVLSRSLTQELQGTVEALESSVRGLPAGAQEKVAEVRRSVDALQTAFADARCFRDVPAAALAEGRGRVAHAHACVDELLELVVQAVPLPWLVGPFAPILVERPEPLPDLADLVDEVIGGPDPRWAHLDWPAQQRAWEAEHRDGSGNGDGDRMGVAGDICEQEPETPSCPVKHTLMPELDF
# Target sequence (Q8WTS1 whole entry, looked up): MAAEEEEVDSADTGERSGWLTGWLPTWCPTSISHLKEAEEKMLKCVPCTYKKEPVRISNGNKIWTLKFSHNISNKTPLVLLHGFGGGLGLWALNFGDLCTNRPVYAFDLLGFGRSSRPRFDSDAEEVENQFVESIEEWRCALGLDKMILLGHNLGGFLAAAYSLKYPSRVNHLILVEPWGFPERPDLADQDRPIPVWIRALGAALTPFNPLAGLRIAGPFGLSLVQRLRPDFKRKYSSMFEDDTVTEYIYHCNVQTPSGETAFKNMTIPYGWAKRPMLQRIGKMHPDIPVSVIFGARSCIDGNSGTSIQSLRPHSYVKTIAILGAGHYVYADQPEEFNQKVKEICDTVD
# HKDC1 inh: HKDC1 (human) hexokinase inhibition; Q2TB90; recombinant HKDC1, G6PDH/diaphorase resazurin coupled fluorescence; inhibition, % at 20 µM; 340,000 compounds, 0.16% hits; AID 493160;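 active = inhibition above about 35% when tested at 20 µM, limit read from the data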;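 note: plate controls were DMSO wells with enzyme for no effect and DMSO wells lacking enzyme for full effect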
#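 test system = in-house recombinant HK5 (HKDC1) enzyme | amount = HKDC1 at 5 µg/mL | control set = DMSO-enzyme wells negative, buffer-substituted wells positive | compound = one dose of 20 µM, 1% DMSO | schedule = reaction time 90 min, room temperature, protected from light | technique = resorufin fluorescence at 613 nm | reagent = glucose with 1 mM ATP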
# PfGluPho inh: PfG6PD (Plasmodium falciparum) enzyme inhibition | PfGluPho enzyme, NADPH resazurin-diaphorase fluorescence | inhibition, % at 20 µM | 350,000 compounds, 0.78% hits;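 active = inhibition reaching at least a set limit at 20 µM in the primary screen, cut at about 59% in these data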;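 note: 0% = DMSO wells with substrate and 100% = DMSO wells lacking glucose-6-phosphate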
# HKDC1 act conf: confirmation of human HKDC1 activators. inhibition, % at 20 µM. recombinant HKDC1, G6PDH/diaphorase resazurin fluorescence; active compounds read low. shares compounds with HKDC1 inh. 740 compounds, 14% hits;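 active = inhibition at or below a set negative limit, negative inhibition meaning the enzyme was activated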
# PfG6PD confirm: PfG6PD inhibition, single-dose confirmed | shares compounds with PfGluPho inh | inhibition, % at 20 µM | recombinant PfGluPho, NADPH-diaphorase-resazurin fluorescence | 2,400 compounds, 34% hits;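 active = inhibition of at least 50% at 20 µM in any single replicate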;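 note: 0% = DMSO with substrate and 100% = DMSO lacking glucose-6-phosphate substrate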
# Diaphorase 10uM: counter-screen for P. falciparum G6PD inhibitors: diaphorase inhibitors, oxidizers. shares compounds with PfGluPho inh. diaphorase-coupled resazurin reduction, fluorescence, NADPH 10 uM. inhibition, % at 20 µM. 820 compounds, 39% hits. AID 504862;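 active = average inhibition reaching 50% or more with the compound at 20 µM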;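 note: resorufin red fluorescence formed as diaphorase reduces resazurin using NADPH; 0% = DMSO with enzyme and 100% = DMSO without enzyme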
# Diaphorase 30uM: inhibits diaphorase or oxidizes, flagging false PfG6PD hits; Diaphorase/resazurin coupled assay, resorufin fluorescence, 30 uM NADPH; shares compounds with PfGluPho inh; 820 compounds, 29% hits; inhibition, % at 20 µM;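 active = inhibition averaging 50% or more, tested at 20 µM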;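 note: 0% = DMSO with enzyme and 100% = DMSO wells lacking diaphorase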
# ABHD5-PLIN5 conf: confirmation of human ABHD5-PLIN5 interaction inhibitors; shares compounds with ABHD5-PLIN5 inh; biochemical ABHD5-PLIN5 interaction, luminescence; inhibition, % at 4 µM; 2,200 compounds, 67% hits; AID 651612; in the data active = inhibition above about 23%;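 note: 0% = DMSO vehicle wells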
# HNF4 counter: counter-screen for ABHD5-PLIN5 inhibitors: HNF4 split-luciferase; shares compounds with ABHD5-PLIN5 inh; inhibition, % at 4 µM; HNF4 dimerization, luminescence, biochemical; 2,200 compounds, 77% hits;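 active = mean inhibition across replicate wells exceeding the computed hit threshold, cut at about 13% in these data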;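 note: light from luciferase halves that rejoin when HNF4 fusion proteins dimerize; 0% = DMSO only wells and the 100% control is not given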
# The depositor's hits bear a star; x = no result shown. Sampled rows, rich in hits. Any-hit rate of the full collection: about 2.2%.
SMILES,Granule exo inh,ABHD5-PLIN5 inh,HKDC1 inh,PfGluPho inh,HKDC1 act conf,ABHD5-PLIN5 conf,HNF4 counter,others
N#Cc1c([N+](=O)[O-])cc([N+](=O)[O-])cc1S(=O)(=O)Cc1ccccc1,-1,36*,34,109*,20,64*,95*,PfG6PD confirm=100*;Diaphorase 10uM=91*;Diaphorase 30uM=92*
COc1ccc(-c2nc3c4ccccc4ccn3c2Cc2ccccc2)cc1OC,0,6,x,x,x,x,x,
CCOC(=O)N1C/C(=C\c2ccccc2)C(=O)/C(=C/c2ccccc2)C1,-3,69*,33,31,11,103*,108*,
CC1=NOC(=O)/C1=C\c1ccc(-c2cccc(Cl)c2)o1,100*,51*,38*,72*,3,99*,106*,PfG6PD confirm=11
CCC[n+]1c2ccccc2cc2ccccc21,-20,72*,37*,31,0,94*,84*,
O=C(NCc1ccncc1)c1cccc(S(=O)(=O)Nc2ccc(F)cc2)c1,5,17,1,-5,x,x,x,
CCN(CC)Cc1cc(Nc2c3ccccc3nc3c4ccccc4n(C)c23)cc(CN(CC)CC)c1O,100*,27*,20,80*,x,44*,29*,PfG6PD confirm=28
O=C1C(F)=CC(COC(c2ccccc2)(c2ccccc2)c2ccccc2)OC1n1cc(F)c(=O)[nH]c1=O (configuration not stated),41,42*,40*,59*,14,101*,97*,PfG6PD confirm=-3
O=[N+]([O-])c1ccc(-[n+]2ccc3ccccc3c2)c([N+](=O)[O-])c1,3,29*,25,94*,x,62*,58*,PfG6PD confirm=67*;Diaphorase 10uM=38;Diaphorase 30uM=50
C=CCN(CC=C)Cc1cc(=O)n2c(-c3ccccc3)csc2n1,-13,-1,3,4,x,x,x,
Cc1ccc(S(=O)(=O)N(C(=O)c2ccco2)c2cc3sc(=O)oc3c3ccccc23)cc1,5,31*,37*,54,-5,-18,109*,
c1ccc2oc(C3=NNC(=NC4CC4)SC3)cc2c1,5,-23,-47,23,-24,x,x,
CCOC(=O)C1=C(C)Nc2ncnn2C1c1cccnc1 (configuration not stated),2,-2,-2,-8,x,x,x,
O=C(/C=C/Sc1ccccc1)c1ccccc1,8,35*,36*,25,2,61*,47*,
O=C(CCc1ccccc1)NCC(=O)N/N=C/c1ccc(O)cc1O,-3,-4,-43,-27,-6,x,x,
C#CCOCCOCCOCCNc1nc(N2CCN(C(=O)CCCCCCCCCCNC(=O)Cn3cc(CCCCCN)nn3)CC2)nc(N2CCN(C(=O)CCCCCCCCCCNC(=O)[C@H](CO)n3cc(CCCCCN)nn3)CC2)n1,7,37*,-7,62*,x,10,0,PfG6PD confirm=21
CCC(C)C(=O)Nn1c(C2CC2)nc2cc(OC)c(OC)cc2c1=O (configuration not stated),0,2,1,-2,x,x,x,
O=C1C=CC(=O)c2c(O)c(N3CCN(CCO)CC3)c(Cl)c(O)c21,10,-7,32,103*,10,x,x,PfG6PD confirm=89*;Diaphorase 10uM=54*;Diaphorase 30uM=57*
CSc1ccccc1NC(=O)c1ccccc1,-5,1,-12,-8,x,x,x,
COCCNC(=O)C1(C)CCN(C(=O)c2ccc(OC)c(F)c2)C1 (configuration not stated),3,3,x,x,x,x,x,
COC(=O)CCCC1=CC2=C(c3ccccc3)C(=O)C(C)(OC(=O)C3CCCC3)C(=O)C2=CN1C1CC1 (configuration not stated),7,-5,11,14,x,x,x,
COc1ccc(NC(=O)NC(C)C2CC3CCC2C3)cc1 (configuration not stated),-4,4,-3,-5,x,x,x,
COCCN1C=C2C(=O)C(C)(OC(=O)CCC(=O)OC)C(=O)C(Br)=C2C=C1c1ccc(OC)cc1 (configuration not stated),1,-22,38*,94*,-4,x,x,PfG6PD confirm=44
CCC(c1nc2ccccc2[nH]1)N(CCCn1ccnc1)C(=O)c1ccc(C(F)(F)F)cc1 (configuration not stated),-1,2,x,x,x,x,x,
C/C(=N\NC(=O)c1c(C)nc2ccccn12)c1ccc(O)cc1O,-6,8,-45,-9,-8,x,x,

# Compound activity: PubChem BioAssay, several laboratories
